# In the library only some 3.3% were active in any assay of this set; here they are far more common.
# PfM18AAP inh-1: blocks P. falciparum M18 aspartyl aminopeptidase; recombinant PfM18AAP, H-Glu-NHMec fluorogenic cleavage; inhibition, % at 7.35 µM; 290,000 tested, 1.2% active;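 active means inhibition above the campaign mean inhibition over all tested compounds plus 3 SD, cut at about 28% in these data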
# Lipid droplet: modulators of hepatic lipid droplet formation. AML12 mouse hepatocytes, oleate lipid droplets, BODIPY imaging. 240,000 tested, 0.4% active. inhibition, % at 6.5 µM. AID 1656;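 active means lipid droplet intensity inhibited by at least 50%, with more than 500 cells counted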
#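 Test system: AML12 hepatocytes (mouse); reagent: oleate loading, 100 µM; dosing: one dose, 6.5 µM compound; incubation: overnight exposure; signal: fluorescence imaging, 20x objective, two fields per well; read-out basis: % inhibition of corrected integrated BODIPY droplet signal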
# NRP1-CendR mod: alters CendR peptide binding to human NRP-1 | O14786 | FAM-RPARPAR peptide binding to NRP-1, fluorescence polarization | inhibition, % at 25 µM | 360,000 tested, 0.85% active;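 active means inhibition or corrected inhibition above about 18%, plus a signal ratio from 0.5 to 1.5, limit read from the data, passing the limit was not always enough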
# sPLA2-III inh: Blocks human group III sPLA2 activity. QFRET BODIPY PC-A2 liposome hydrolysis, fluorescence. inhibition, % at 12.2 µM. 370,000 tested, 0.56% active. Q9NZ20;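 active means inhibition above mean plus 3 SD of compounds lying within the high and low control bounds, cut at about 19% in these data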
# m5-HT2A agonist: mouse HTR2A agonism via beta-arrestin recruitment; P35363; CHO-K1 mHTR2A beta-arrestin complementation, luminescence; percent of 30 µM serotonin response; activation, % at 7.6 µM; 360,000 tested, 0.66% active;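 active means activation above a run cutoff, the mean activation of all tested compounds plus 3 SD, cut at about 14% in these data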
# Target sequence (P35363 whole entry, looked up): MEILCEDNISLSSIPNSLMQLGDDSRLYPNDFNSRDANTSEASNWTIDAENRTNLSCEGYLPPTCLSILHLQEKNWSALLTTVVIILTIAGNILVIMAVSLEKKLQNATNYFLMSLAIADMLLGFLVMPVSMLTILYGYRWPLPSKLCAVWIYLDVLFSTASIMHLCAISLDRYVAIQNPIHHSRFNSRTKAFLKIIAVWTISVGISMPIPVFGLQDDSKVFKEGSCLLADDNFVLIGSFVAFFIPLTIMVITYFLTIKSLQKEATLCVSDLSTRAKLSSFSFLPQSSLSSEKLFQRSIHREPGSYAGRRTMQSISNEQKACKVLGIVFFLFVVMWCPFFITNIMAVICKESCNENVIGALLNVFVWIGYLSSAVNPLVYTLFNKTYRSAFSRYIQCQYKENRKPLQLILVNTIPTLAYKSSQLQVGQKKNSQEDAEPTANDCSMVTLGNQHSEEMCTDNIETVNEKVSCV
# Arr AP2 block: blocks beta-arrestin peptide binding to AP2 adaptin; FITC-arrestin peptide / GST-AP2 beads, flow cytometry; AP2 beta2 appendage carries R879A mutation; inhibition, % at 10 µM; 340,000 tested, 0.31% active;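 active means inhibition above a set limit, near 3 SD of compounds lacking own fluorescence, cut at about 54% in these data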
#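 Material – AP2 appendage R879A on GSH beads · Buffer or medium – PBS with 0.05% Tween 20 and 0.1% BSA · Probe or stimulus – fluorescein-tagged arrestin peptide at 50 nM final · Incubation – compound with beads 12 min RT, then probe 1 h RT · Detection – high-throughput flow cytometry of beads, ex 488, em 535 nm · Evaluation – percent response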
# PfM18AAP inh-2: PfM18AAP inhibition, confirmation | recombinant PfM18AAP, H-Glu-NHMec fluorogenic cleavage | shares compounds with PfM18AAP inh-1 | inhibition, % at 7.35 µM | 2,400 tested, 28% active;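 active means mean inhibition over replicate wells above the hit cutoff set for the earlier primary screen, cut at about 29% in these data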
# CTSL1 counter: Cathepsin L (human) inhibition, confirmation; inhibition, % at 5.96 µM; purified cathepsin L1, Z-Leu-Arg-MCA fluorescence; shares compounds with PfM18AAP inh-1; 2,400 tested, under 10 active; AID 2178;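 active means average inhibition across replicates above the hit cutoff set in the earlier primary screen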
# Numbers stand for hits; i = inactive; nt = no result shown.
SMILES,PfM18AAP inh-1,Lipid droplet,NRP1-CendR mod,sPLA2-III inh,m5-HT2A agonist,Arr AP2 block,PfM18AAP inh-2,CTSL1 counter
CN(C)c1ccc(/C=C(/C(=O)c2ccc(Cl)cc2Cl)n2cncn2)cc1,i,i,i,i,i,i,nt,nt
COc1ccc(-n2c(O)c(/C=N/Nc3nc(C)cc(C)n3)c3ccccc3c2=O)cc1OC,34,i,i,i,i,i,i,i
C=CCn1c(Cc2ccccc2)n[nH]c1=S,34,i,i,i,i,i,i,i
O=C(CSc1ncn[nH]1)Nc1nc(-c2ccccc2)ns1,82,i,i,i,i,i,85,i
O=C(CSc1nnc(-c2cccnc2)n1Cc1ccco1)Nc1ccc(Cl)c(Cl)c1,nt,nt,nt,i,nt,nt,nt,nt
CC(NCC(=O)NC(=O)NCCC1=CCCCC1)c1ccc(S(N)(=O)=O)cc1 (stereo not given),nt,nt,i,i,i,i,nt,nt
C[C@H]1COc2cccc(N3CCCC3)c2S(=O)(=O)N1,nt,nt,nt,i,nt,nt,nt,nt
O=c1c2cn[nH]c2[nH]c(=S)n1-c1cccc2ccccc12,51.2,i,i,i,i,i,i,i
Cc1occc1C(=O)NNC1=CC(=O)CC(C)(C)C1,54.6,i,i,i,i,i,30.2,i
Cc1nc2ncccn2c1-c1csc(Nc2ccc(O)cc2)n1,41,i,i,i,i,i,43,i
O=c1c2ccccc2sn1-c1cc(S(=O)(=O)N2CCOCC2)ccc1N1CCCC1,41,i,i,i,i,i,i,i
Cn1c(=O)c2cc(NC(=O)CCc3ccc4c(c3)OCO4)ccc2n1Cc1ccc(F)cc1,nt,nt,i,i,i,nt,nt,nt
O=C(NCc1cccnc1)NC1(C(F)(F)F)Oc2ccc(Cl)cc2O1 (stereo not given),80,i,i,nt,i,i,83,i
FC(F)(F)c1ccc(/C=N/n2c(COc3ccccc3)n[nH]c2=S)cc1,i,i,i,i,i,i,nt,nt
CCC(=O)n1nc(NCc2ccc(OC)c(OC)c2)nc1NCc1ccc(OC)c(OC)c1,38.1,i,i,i,i,i,i,i
Cc1c(NC(=O)CN2CCN(c3ccc(O)cc3)CC2)c(=O)n(-c2ccccc2)n1C,38.8,i,i,i,i,i,i,i
COc1ccc(CN2CCNC(=O)C2CC(=O)NCCCn2cccn2)cc1C (stereo not given),i,i,i,i,i,i,nt,nt
CSc1cccc(N/C(=N/S(=O)(=O)c2ccccc2)NN)c1,38,i,i,i,i,i,i,i
CN1CCN(C(=O)C2CCCN(S(=O)(=O)c3ccc(F)cc3)C2)CC1 (stereo not given),i,i,i,i,i,i,nt,nt
COc1ccc2c(c1)[C@@]1(NCCc3c1[nH]c1ccc(OC)cc31)C(=O)N2,nt,nt,nt,i,nt,nt,nt,nt
NNc1nccc(Nc2ccccc2C(=O)O)n1,43,i,i,i,i,i,i,i
O=C1OCC=C1NNC(=O)c1cccnc1,55,i,i,i,i,i,69,i
Oc1ccccc1C=NN=C1c2ccccc2-c2ccccc21,nt,nt,i,i,i,i,nt,nt
COC(=O)[C@]12C[C@H](CC(=O)NCc3cccc(C(F)(F)F)c3)C(=O)N(Cc3ccccc3)C1=C[C@H](C1CCCC1)O[C@@H]2C,nt,nt,nt,i,nt,nt,nt,nt
Cc1ccc(-n2c(SCc3cccc4ccccc34)nnc2-c2ccccn2)cc1,nt,nt,nt,i,nt,nt,nt,nt
SMILES,PfM18AAP inh-1,Lipid droplet,NRP1-CendR mod,sPLA2-III inh,m5-HT2A agonist,Arr AP2 block,PfM18AAP inh-2,CTSL1 counter
Cc1ccc(-c2cn3c(=S)[nH]nc3s2)cc1,64.0,nt,i,i,i,i,46.0,i
CCCC[C@H]1C2CC(OC(=O)Nc3ccc(F)cc3)C(C2)[C@H]2CCCCN21 (stereo not given in full),nt,nt,nt,i,nt,nt,nt,nt
O=S1(=O)N[C@@H](Cc2ccccc2)COc2cc(Br)ccc21,nt,nt,i,i,i,i,nt,nt
O=S(=O)(Nn1cnnc1)c1ccccc1,36.9,i,i,i,i,i,61.2,i
COc1ccc(C(O)(C(=O)NNc2ccc(C)cc2)c2cccs2)cc1 (stereo not given),41.7,i,i,i,i,i,i,i
CC(C)NC(=O)N[C@@H]1C[C@@H]2O[C@@H](CO)CC[C@@H]2O[C@@H]1CCc1ccc(-c2ccc(F)cc2)cc1,nt,nt,nt,i,nt,nt,nt,nt
Fc1ccccc1/C=N/n1cc(-c2ccccc2)[nH]c1=S,45.6,i,i,i,i,i,40.8,i
C=CCn1c(-c2ccoc2)n[nH]c1=S,49,nt,i,i,i,i,i,i
O=C(NC1CCCCC1)C(CCc1ccccc1)N1CCc2ccccc2C1 (stereo not given),nt,nt,i,i,i,nt,nt,nt
COc1ccc(-n2c(=S)[nH]c3[nH]ncc3c2=O)cc1,46.3,i,i,i,i,i,i,i
Oc1cccc(/C=N/N=C/c2cccc(O)c2O)c1O,41.8,i,i,i,i,i,i,i
CCOC(=O)N1CCN(C(=O)c2c(Cl)cnn2C)CC1,i,i,i,i,i,i,nt,nt
O=C(CNC(=O)c1ccccc1)NCC(=O)OCC(=O)c1ccc([N+](=O)[O-])cc1,40,i,i,i,i,i,i,i
CCCCCCOc1ccc(C(=O)O)cc1,i,i,i,i,i,i,nt,nt
CC(C)(C)C1CCC(=NNC(=O)c2ccco2)CC1 (stereo not given),i,i,i,i,i,i,nt,nt
O=C1NC(=O)/C(=C\c2ccc(O)cc2O)S1,90,i,i,i,i,i,86,i
Cc1ccc(NC(=O)NNC(=O)c2cccs2)cc1,51,i,i,i,i,i,i,i
NC(=O)C(c1ccccc1)(c1ccccc1)[C@@H]1CCN(CCc2ccc3c(c2)CCO3)C1,nt,nt,nt,i,nt,nt,nt,nt
Cc1cccnc1Nc1nc(-c2ccc(O)cc2O)cs1,32,nt,i,i,i,i,i,i
COc1ccc(O)c(C(=O)C2c3ccccc3C(=O)N2c2ccc(C)cc2)c1 (stereo not given),40,i,i,i,i,i,i,i
O=c1c(O[C@@H]2O[C@H](CO)[C@@H](O)[C@H](O)[C@H]2O)c(-c2ccc(O)cc2)oc2cc(O)cc(O)c12,nt,nt,i,nt,i,i,nt,nt
Cc1cc2oc(=O)cc(-c3cc4ccccc4o3)c2cc1O,58,i,i,i,i,i,i,i
CCN1/C(=C/C(=O)c2ccco2)Sc2ccccc21,46.4,nt,i,i,i,i,i,i
CC(C)(C)OC(=O)N1CCC(C(=O)Nc2cccc(C(=O)NCc3ccccc3)c2)CC1,nt,nt,i,i,i,i,nt,nt

# High-throughput results as filed in PubChem BioAssay.
